Results as given in paper PMC3008401 (The Journal of infectious diseases, 2010).
Structures can show the parent of a compound that is named as a salt. Where two headings read alike, the source gives them in different places.

Key:
[1] = tested on: genotype 1b replicon cells; conditions: read-out: CC50 Measured by others (1b genotype); cited from earlier work
[2] = format: cell-based; conditions: human
How it was run: (§1)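 Huh-7.5 cells electroporated with in vitro transcribed luciferase replicon RNA (genotype 1b Bart79I-luc for line 1; full-length genotype 2a FL-J6/JFH-5′C19Rluc2AUbi for line 2). Seeded at ~2–3×10^4 cells/well, medium changed at 24 h then daily, serial compound dilutions, 4 replicates. At 72 h: 10% alamarBlue, 2 h at 37°C, fluorescence read. Normalized to untreated or DMSO controls. Mean ± SD.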

HCV J6-JFH (genotype 2a) = format: cell-based, Hepatitis C virus; conditions: SCH503034 alone at 2.5μM, 72hr
[3] = format: cell-based; conditions: human; remark: listed apart in the source
How it was run: as §1

[4] = estimated from preclinical animal data; cited from earlier work

| SMILES | CC50 [1] [µM] | CC50 at 72 h [2] [µM] | other results |
| --- | --- | --- | --- |
| CNC(=O)c1c(-c2ccc(F)cc2)oc2cc(N(CCO)S(C)(=O)=O)c(C3CC3)cc12 [HCV-796] | > 100 |  |  |
| CC(C)(C)OC(=O)N[C@H]1CCCCC/C=C\[C@@H]2C[C@@]2(C(=O)NS(=O)(=O)C2CC2)NC(=O)[C@@H]2C[C@@H](OC(=O)N3Cc4cccc(F)c4C3)CN2C1=O [ITMN-191] | > 50 |  |  |
| CC(C)[C@H](N)C(=O)O[C@@H]1[C@@H](CO)O[C@@H](n2ccc(N)nc2=O)[C@]1(C)O [NM-283, valopicitabine] | > 100 |  |  |
| NC(=O)c1ncn([C@@H]2O[C@H](CO)[C@@H](O)[C@H]2O)n1 [Ribavirin] |  | > 100 |  |
| CC(C)(C)NC(=O)N[C@H](C(=O)N1C[C@H]2[C@@H]([C@H]1C(=O)NC(CC1CCC1)C(=O)C(N)=O)C2(C)C)C(C)(C)C (stereo partly drawn) [SCH-503034, Boceprevir] | > 100 | > 100 | decrease of viral replication (HCV J6-JFH (genotype 2a)): ~ 1 log; CC50 at 72 h [3]: > 100 µM |
| CCC[C@H](NC(=O)[C@@H]1[C@H]2CCC[C@H]2CN1C(=O)[C@@H](NC(=O)[C@@H](NC(=O)c1cnccn1)C1CCCCC1)C(C)(C)C)C(=O)C(=O)NC1CC1 [VX-950, Telaprevir] | 26.7 to 82 |  |  |
| Clc1ccc(Cn2c(CN3CCCC3)nc3ccccc32)cc1 [clemizole, clemizole hydrochloride] |  | 35 ± 0.5 | CC50 at 72 h [3]: 40 ± 5 µM; no observed adverse events level (NOAEL) [4]: 100 mg/kg/day |
